From ChEMBL document CHEMBL5036385, “Piperazinobenzodiazepinones: New Encephalitic Alphavirus Inhibitors via Ring Expansion of 2-Dichloromethylquinazolinones” (ACS Med Chem Lett, 2022)
Converted amounts (≈) assume the structure as drawn. The source made the active and inactive calls. The calls are words filed in the database; no cut-off is given here.

Key:
[1] = system: Vero 76; test: Cytotoxicity against African green monkey Vero 76 assessed as reduction in cell viability measured after 72 hrs; assay type: cell-based; settings: chlorocebus sabaeus, vero 76, 72 h
Method in brief: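 Uninfected Vero 76 cells were exposed to compound, and viability was assessed 72 h post-treatment.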

[2] = system: Eastern equine encephalitis virus; test: Antiviral activity against eastern equine encephalitis virus infected in African green monkey Vero 76 cells assessed as virus induced cytopathic effect measured after 48 hrs; assay type: functional, organism-based; settings: Vero 76, 48 h
[3] = system: Venezuelan equine encephalitis virus; test: Antiviral activity against Venezuelan equine encephalitis virus infected in African green monkey Vero 76 cells assessed as virus induced cytopathic effect measured after 48 hrs; assay type: functional, organism-based; settings: Vero 76, 48 h
[4] = system: Venezuelan equine encephalitis virus; test: Antiviral activity against Venezuelan equine encephalitis virus infected in African green monkey Vero 76 cells assessed as reduction on virus yield at 5 uM after 18 hrs of post infection; assay type: functional
[5] = system: Eastern equine encephalitis virus; test: Antiviral activity against eastern equine encephalitis virus infected in African green monkey Vero 76 cells assessed as reduction on virus yield at 5 uM after 18 hrs of post infection; assay type: functional
[6] = system: Venezuelan equine encephalitis virus; test: Antiviral activity against Venezuelan equine encephalitis virus co-culture with brain Primary neuron cells HNC001 as reduction on virus titre at 5 uM in Vero 76 cells measured after 18 hrs by TCID50-MTT assay; assay type: functional, organism-based
[7] = Metabolic stability in CD-1 mouse liver microsomes assessed as half life measured at 60 mins in presence of NADPH by LC-MS/MS analysis; assay type: ADME, Microsome; settings: 1 h
Method in brief: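 Half-life was determined from stability in CD-1 mouse liver microsomes.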

[8] = Aqueous solubility of compound at pH 7.4 measured after 1460 min by HPLC analysis; assay type: physicochemical; settings: buffer
Method in brief: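 Kinetic solubility was measured in aqueous PBS buffer at pH 7.4.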

[9] = system: Eastern equine encephalitis virus; test: Antiviral activity against Eastern equine encephalitis virus co-culture with brain Primary neuron cells HNC001 as reduction on virus titre at 5 uM in Vero 76 cells measured after 18 hrs by TCID50-MTT assay; assay type: functional, organism-based
[10] = system: Eastern equine encephalitis virus; test: Antiviral activity against Eastern equine encephalitis virus co-culture with brain Primary neuron cells HNC001 as reduction on virus titre at 1 uM in Vero 76 cells measured after 18 hrs by TCID50-MTT assay; assay type: functional, organism-based
[11] = system: Venezuelan equine encephalitis virus; test: Antiviral activity against Venezuelan equine encephalitis virus co-culture with brain Primary neuron cells HNC001 as reduction on virus titre at 1 uM in Vero 76 cells measured after 18 hrs by TCID50-MTT assay; assay type: functional, organism-based

Row | Structure (SMILES) | CC50 [1] [µM] | EC50 [2] [µM] | EC50 [3] [µM] | Activity [4] | Activity [5] | Activity [6] | t1/2 [7] [min] | solubility kinetic at 24.33 h [8] [µM] | Activity [9] | Activity [10] | Activity [11]
1 | COc1ccc(N2C(=O)c3cc([N+](=O)[O-])ccc3N=C3[C@@H]2N(C)[C@@H]2CCCC[C@H]2N3C)cc1 | > 30 | 4.5 | 4.7 | – | – | – | – | – | – | – | –
2 | CN1CCN(C)C2C1=Nc1ccc([N+](=O)[O-])cc1C(=O)N2c1ccccc1 (configuration not stated) | > 30 | – | 0.12 | 2.6 | 5.7 | – | – | – | – | – | –
3 | COc1ccc(N2C(=O)c3cc([N+](=O)[O-])ccc3N=C3C2N(C2CCCCC2)CCN3C)cc1 (configuration not stated) | > 30 | 6.2 | 7 | – | – | – | – | – | – | – | –
4 | COc1ccc(N2C(=O)c3cc([N+](=O)[O-])ccc3N=C3C2N(Cc2ccccc2)CCN3C)cc1 (configuration not stated) | > 30 | 3.2 | 3 | – | – | – | – | – | – | – | –
5 | COc1ccc(N2C(=O)c3cc([N+](=O)[O-])ccc3N=C3C2N(C)CCN3C)cc1 (configuration not stated) | > 30 | 0.033 | – | 5.5 | 7.9 | Active | 10 | 0.7 (≈ 0.277 µg/mL) | Active | – | –
6 | COc1ccc(N2C(=O)c3cc(C#N)cc(Br)c3N=C3C2N(C)CCN3C)cc1F (configuration not stated) | > 30 | 3.2 | 4.1 | – | – | – | – | – | – | – | –
7 | COc1ccc(N2C(=O)c3cc([N+](=O)[O-])ccc3N=C3C2N(Cc2ccccc2)CCN3Cc2ccccc2)cc1 (configuration not stated) | > 30 | 13.8 | 19.8 | – | – | – | – | – | – | – | –
8 | COc1ccc(N2C(=O)c3cc(C#N)cc(-c4ccc(C)nc4)c3N=C3[C@H]2N(C)CCN3C)cc1F | – | 0.3 | 0.5 | 6.1 | 5.2 | Active | – | – | Active | inactive | inactive
9 | CN1CCN(C)C2C1=Nc1ccc([N+](=O)[O-])cc1C(=O)N2c1ccc(F)cc1 (configuration not stated) | > 30 | 0.11 | 0.15 | 2.9 | 6.1 | – | – | – | – | – | –
10 | COc1ccc(N2C(=O)c3cc(C#N)ccc3N=C3C2N(C)CCN3C)cc1 (configuration not stated) | > 30 | 2.5 | 4.2 | – | – | – | – | – | – | – | –
11 | COc1ccc(N2C(=O)c3cc([N+](=O)[O-])ccc3N=C3[C@H]2N(C)[C@H]2CCCC[C@@H]2N3C)cc1 | – | 3.8 | 5.6 | – | – | – | – | – | – | – | –
12 | COc1ccc(N2C(=O)c3cc(C#N)cc(-c4ccc(C)nc4)c3N=C3[C@@H]2N(C)CCN3C)cc1F | > 30 | 0.26 | 0.33 | 2.7 | 5.9 | Active | – | – | Active | inactive | inactive
13 | COc1ccc(N2C(=O)c3cc([N+](=O)[O-])ccc3N=C3C2N(C)CCN3C)cc1F (configuration not stated) | > 30 | – | 0.048 | 3.7 | 7.7 | Active | 10 | 0.5 (≈ 0.207 µg/mL) | Active | – | –
14 | COc1ccc(N2C(=O)c3cc(C#N)cc(N4CCOCC4)c3N=C3C2N(C)CCN3C)cc1F (configuration not stated) | > 30 | 1.9 | 2.5 | 2.5 | 4 | – | – | – | – | – | –
15 | CN1CCN(C)C2C1=Nc1ccc(F)cc1C(=O)N2c1ccccc1 (configuration not stated) | > 30 | > 30 | > 30 | – | – | – | – | – | – | – | –
16 | COc1ccc(N2C(=O)c3cc(C#N)cc(-c4ccc(C)nc4)c3N=C3C2N(C)CCN3C)cc1F (racemic) | 23.3 | 0.16 | 0.24 | 5.2 | 6.9 | Active | 45 | 2 (≈ 0.969 µg/mL) | Active | inactive | inactive
17 | CN1CCN(C)C2C1=Nc1ccc(C#N)cc1C(=O)N2c1ccccc1 (configuration not stated) | > 30 | 4.4 | 7 | – | – | – | – | – | – | – | –
18 | CN1CCN(C)C2C1=Nc1cc([N+](=O)[O-])ccc1C(=O)N2c1ccccc1 (configuration not stated) | > 30 | > 30 | > 30 | – | – | – | – | – | – | – | –
19 | COc1cccc(N2C(=O)c3cc([N+](=O)[O-])ccc3N=C3C2N(C)CCN3C)c1 (configuration not stated) | > 30 | 0.5 | 0.53 | 2.4 | 5.7 | – | – | – | – | – | –
